Screening data (PubChem BioAssay)
Most compounds without a hit are left out; they make up all but 3.5% or so of the library.
MrgX1 PAM = allosterically activates human MrgX1 receptor signaling; MrgX1-HEK293, Fluo-4 calcium flux, FDSS; stronger effect = higher value; B-score at 10 µM; hit rate 0.63% among 310,000; AID 588675;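 active = plate-corrected calcium response at least 3 library SD above typical, normal starting fluorescence, not activating the receptor alone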;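 note: compound read alongside a low EC10 to EC30 dose of BAM8-22 agonist; peak minus trough fluorescence over baseline measured at the second addition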
Target sequence (Q96LB2 whole entry, looked up): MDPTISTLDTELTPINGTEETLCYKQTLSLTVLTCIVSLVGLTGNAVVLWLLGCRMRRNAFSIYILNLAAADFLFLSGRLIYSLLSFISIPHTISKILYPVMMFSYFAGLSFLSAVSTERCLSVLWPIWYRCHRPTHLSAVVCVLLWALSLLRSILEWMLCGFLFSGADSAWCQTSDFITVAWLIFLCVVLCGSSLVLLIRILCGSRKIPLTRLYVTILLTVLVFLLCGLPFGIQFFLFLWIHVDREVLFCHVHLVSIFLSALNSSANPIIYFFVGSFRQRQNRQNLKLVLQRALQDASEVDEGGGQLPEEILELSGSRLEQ
MrgX1 antagonist = blocks BAM8-22 activation of human MrgX1 receptor. AID 588676. MRGX1-HEK293 calcium flux, Fluo-4, BAM8-22 antagonism; stronger effect = lower value. B-score at 10 µM. hit rate 1.3% among 310,000;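 active = calcium-response B-score plate-corrected more than 3 library SD below zero, starting fluorescence within 5 deviations, no agonist response on first addition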;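 note: peak minus trough fluorescence over baseline after final BAM8-22 challenge near maximal dose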
MrgX1 agonist = human MrgX1 receptor agonism, primary screen; B-score at 10 µM; MrgX1-HEK293 cells, Fluo-4 calcium fluorescence, agonist mode; stronger effect = higher value; Q96LB2; AID 588627; hit rate 0.44% among 310,000;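 active = calcium response B-score plate-corrected fluorescence ratio at least 3 library SD, with starting fluorescence B-score inside 5 SD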
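System: HEK293 cells stably expressing human MrgX1 receptor; Dosing: test compound in the initial addition of three; Schedule: overnight plating, then 30 min 37 °C plus 30 min room-temperature dye loading; Detection: kinetic calcium dye fluorescence, Fluo-4 NW; Controls: per-plate positive and negative controls for Z′ factor.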
RGS4 pot = RGS4 potentiation or activation. HEK293 M3R/inducible RGS4, carbachol calcium flux Fluo4; stronger effect = lower value. B-score at 10 µM. hit rate 0.92% among 310,000. AID 463111;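 active = B-score of the integrated calcium signal more than 4 SD below the library mean, with starting fluorescence not abnormally high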;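 note: negative B-score means reduced calcium response which marks RGS4 activation or potentiation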
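System: HEK293 FlpIn-TREx cells, stable M3R, doxycycline-inducible RGS4. Timing: overnight RGS4 induction, 30 min dye load 37 °C, 20 min compound RT. Also added: carbachol, ECmax concentration. Measured by: Fluo4 fluorescence kinetic imaging of calcium. Evaluation: integrated calcium ratio converted to B score.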
RGS4 inh = inhibitors of human RGS4 | P49798 | HEK293 M3R/RGS4 inducible, Fluo-4 calcium flux; stronger effect = higher value; triggered by carbachol at its EC20 | B-score at 10 µM | hit rate 0.45% among 310,000 | AID 463165;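 active = B-score, a plate-corrected calcium signal, over three deviations above library mean, with baseline fluorescence within five deviations of library mean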;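 note: RGS4 expression induced by doxycycline in cells with stable M3 receptor; B-score is computed from the integrated fluorescence ratio over baseline after carbachol; higher B-score means a larger calcium signal and so more RGS4 inhibition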
Target sequence (P49798 whole entry, looked up): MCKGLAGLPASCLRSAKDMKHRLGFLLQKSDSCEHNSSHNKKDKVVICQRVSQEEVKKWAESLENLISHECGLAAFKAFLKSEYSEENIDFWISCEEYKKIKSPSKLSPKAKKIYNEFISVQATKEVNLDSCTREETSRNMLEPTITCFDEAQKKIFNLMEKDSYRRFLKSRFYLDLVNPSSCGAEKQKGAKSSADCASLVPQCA
RGS4 act valid = RGS4 activation, validation assay. shares compounds with RGS4 pot. HEK293 M3R/RGS4 inducible, carbachol calcium flux Fluo4. inhibition, % at 10 µM. hit rate 89% among 1,100;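 active = inhibition above 3 SD of the buffer control wells, cut at about 41% in these data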;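 note: signal is the integrated peak-minus-minimum Fluo4 fluorescence over baseline ratio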
RGS4 act ctr = counter-screen for RGS4 activators: effect in non-induced cells | HEK293 M3R non-induced RGS4, Fluo4 calcium flux; after carbachol challenge at its EC90 | AID 602283 | inhibition, % at 10 µM | hit rate 82% among 1,100 | shares compounds with RGS4 pot;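 active = inhibition exceeding 3 SD of buffer-only control wells, cut at about 26% in these data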;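 note: percent drop in integrated peak-minus-baseline over baseline Fluo4 ratio after carbachol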
Of the large screens only hits and unclear results are named; the others gave an inactive call (follow-up assays come after a bar, where shown).

O=c1oc2ccccc2nc1/C=C(O)/C=C/c1ccc(F)cc1	none
Brc1cccc(OCCCN2CCCCCC2)c1	RGS4 pot -8.54 | RGS4 act valid 76.0 | RGS4 act ctr 83.8
COc1ccc(C2(CNC(=O)Cc3ccccc3)CCCC2)cc1OC	RGS4 pot -8 | RGS4 act valid inactive | RGS4 act ctr inactive
COc1ccc(CCNC(=O)CCc2cc(OC)c(OC)c(OC)c2)cc1OC	none
COC(=O)c1ccccc1NC(=O)c1cn(-c2ccc(C)c(C)c2)c(=O)c2ccccc12	RGS4 pot -11.3 | RGS4 act valid 76.0 | RGS4 act ctr 83.8
COc1cccc(CN(C)C(=O)c2cc(-c3ccc(OC)c(OC)c3)nc3ccccc23)c1	RGS4 pot -9.8 | RGS4 act valid 66 | RGS4 act ctr 28
Cc1cccc[n+]1CC(=O)N1c2ccccc2Sc2ccccc21	RGS4 pot -14 | RGS4 act valid 92 | RGS4 act ctr 87
O=c1c2ccccc2nc2ccc(NCc3cccs3)nn12	none
COc1cc2c(cc1Cl)/C(=C\CCN(C)C)c1ccccc1S2	RGS4 pot -9.67 | RGS4 act valid 92.0 | RGS4 act ctr 67.3
CCc1ccc(NC(=O)CCc2nc3cccnc3n2Cc2ccc(OC)cc2)cc1	RGS4 pot -8 | RGS4 act valid inactive | RGS4 act ctr inactive
Cc1[nH]c2ccccc2c1C(=O)CSc1ccc(Cl)cc1	none
CCN(CC)S(=O)(=O)c1cc(NC(=O)C(C)N2CCN(c3ccccn3)CC2)ccc1C (stereo unspecified)	RGS4 pot -9.05 | RGS4 act valid 63.5 | RGS4 act ctr inactive
CCOc1ccc2oc(C(=O)N3CCN(c4ccccc4OCC)CC3)c(C)c2c1	RGS4 pot -10.3 | RGS4 act valid 91.5 | RGS4 act ctr 78.8
COc1ccc2oc(C)c(C(=O)c3ccc(C)cc3)c2c1	none
COc1ccccc1/C=C/CN1CCC(n2nccc2NC(=O)CCc2ccccc2)CC1	RGS4 pot -8.2 | RGS4 act valid 61 | RGS4 act ctr 84
CCCN(CCC)CCCOC(=O)c1ccc(Cl)cc1Cl	RGS4 pot -8.3 | RGS4 act valid 70 | RGS4 act ctr 84
CC(=O)c1c(C)[nH]c(C(=O)Nc2nc(-c3ccc(Cl)cc3)cs2)c1C	RGS4 pot -8.2 | RGS4 act valid 94 | RGS4 act ctr 92
CCN(CC#CCC(O)(c1ccccc1)c1ccccc1)C(C)C	RGS4 pot -8.3 | RGS4 act valid 79 | RGS4 act ctr 30
CCCN(C(=O)CSc1nc2ccccc2n1CC)C1CCS(=O)(=O)C1 (stereo unspecified)	none
CCN(CC(=O)Nc1ccc(NC(C)=O)cc1)C(=O)/C=C/c1ccc(S(=O)(=O)N2CCCCCC2)cc1	none
CCN1C(=O)C(NC(C)=O)c2cc(OC)ccc21 (stereo unspecified)	none
COCCn1c(SCC(=O)NC(C)c2ccc(F)cc2)nc2ccccc21 (stereo unspecified)	none
Fc1ccc(N/N=C/c2ccc(N3CCOCC3)cc2)c(F)c1	none
O=C(c1ccc2c(=O)n3c(nc2c1)CCCCC3)N1CCN(C(c2ccccc2)c2ccccc2)CC1	RGS4 pot -7.72 | RGS4 act valid 93.0 | RGS4 act ctr 92.3
Cc1nnc(SCC(=O)N(CC(C)C)c2c(N)n(Cc3ccccc3)c(=O)[nH]c2=O)n1N	none
Cc1ccc(N2CCN(C(=O)c3cc(COc4c(C)cccc4C)on3)CC2)c(C)c1	RGS4 pot -7.67 | RGS4 act valid 70.0 | RGS4 act ctr 31.8
O=C(COC(=O)c1cn(-c2ccccc2)nc1-c1cccnc1)NC1CC1	none
CN(CC(=O)Nc1ccc(C#N)cc1)Cc1ccc(Cl)c(Cl)c1	RGS4 pot -8.7 | RGS4 act valid 92 | RGS4 act ctr 95
CN(CC(=O)NC1CCN(Cc2ccccc2)CC1)S(=O)(=O)c1ccc2c(c1)c(=O)n(C)c(=O)n2C	RGS4 pot -9.4 | RGS4 act valid 76 | RGS4 act ctr 47
c1ccc(Oc2cccc(OCCCCN3CCCC3)c2)cc1	RGS4 pot -10.9 | RGS4 act valid 94.0 | RGS4 act ctr 87.8
COc1ccc(-c2cc(C(=O)N3CCCCCC3)c3ccccc3n2)c(OC)c1	none
Cn1ccnc1C1CCCCN1Cc1nc(Cc2cccc(C(F)(F)F)c2)no1 (stereo unspecified)	RGS4 pot -10 | RGS4 act valid 78 | RGS4 act ctr 40
CN(CCC#N)CC(=O)Nc1ccc(S(N)(=O)=O)cc1	none
CCOC(=O)C(=CNc1ccc(NC2=NCC(C)(C)S2)cc1)C(=O)OCC	RGS4 pot -11.1 | RGS4 act valid 79.0 | RGS4 act ctr 83.8
O=C(NCCc1ccccc1)C(c1cccs1)N(C(=O)CCl)c1ccc(Cl)cc1 (stereo unspecified)	RGS4 pot -8.1 | RGS4 act valid 50 | RGS4 act ctr inactive
CC(=O)/C(=N/Nc1ccccc1[N+](=O)[O-])N1CCCc2ccccc21	RGS4 pot -11 | RGS4 act valid 93 | RGS4 act ctr 89
Cc1ccc2c(c1)/C(=N/OC(=O)c1ccc(F)cc1)CCS2	none
CC1CCN(CCCCOc2ccc(F)cc2)CC1	none
Cc1cc(N/N=C/c2ccncc2)c([N+](=O)[O-])cc1[N+](=O)[O-]	none
CN1CCN(C2=Cc3cc(Cl)ccc3Sc3cc(F)ccc32)CC1	RGS4 pot -8 | RGS4 act valid 92 | RGS4 act ctr 91
Cc1cc(C)cc(NS(=O)(=O)c2ccc3[nH]c(=O)ccc3c2)c1	none
CN(C)C(C)(C)C#CC(O)(c1ccccc1)c1ccccc1	RGS4 pot -8.72 | RGS4 act valid 92.0 | RGS4 act ctr 88.3
C=CCn1c(SCC(=O)N2CCc3ccccc3C2)nc2sc(C)c(C)c2c1=O	RGS4 pot -7.9 | RGS4 act valid 85 | RGS4 act ctr 58
CCN(CC)C(=O)CSc1nnnn1-c1ccc(F)c(Cl)c1	none
Cc1nc(Cl)c(Cl)n1CCOc1ccccc1	none
COc1ccc(C(CNC(=O)c2cccc(S(=O)(=O)Nc3ccc(C)cc3)c2)N2CCOCC2)cc1 (stereo unspecified)	none
